Experimental data as given in ChEMBL document CHEMBL5223176, “Design, synthesis, docking, and biochemical characterization of non-nucleoside SARS-CoV-2 RdRp inhibitors” (Bioorg Med Chem, 2023).
Activity calls are given as the source filed them. No cut-off for these calls is given here.

Assays:
[1] = Kinetic solubility of the compound in pH 7.4 PBS incubated for 24 hrs by UPLC/MS analysis; format: physicochemical; details: buffer, pH 7.4, 24 h
[2] = Metabolic stability in mouse liver microsomes assessed as half life preincubated with microsomes for 15 mins followed by NADPH addition and measured upto 60 mins by LC-MS/MS analysis; format: ADME, Microsome; details: time < 75 min
Outline: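 Compound at 4.6 µM final preincubated 15 min at 37 °C with mouse liver microsomes in 0.1 M Tris-HCl pH 7.4, then NADPH, G6P, G6PDH and MgCl2 added; sampled at 0, 5, 15, 30, 60 min into cold acetonitrile with internal standard. LC-MS/MS with positive ESI; percent remaining versus t = 0; half-life from one-phase decay non-linear regression.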

[3] = Metabolic stability in mouse plasma assessed as half life measured upto 120 mins by LC-MS/MS analysis; format: ADME, cell-free
Outline: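 Compound at 2 µM final incubated at 37 °C for up to 2 h in mouse plasma with 5 % DMSO; sampled at 0, 5, 15, 30, 60, 120 min into cold acetonitrile with internal standard, centrifuged, supernatant diluted 1:1 with water and quantified by LC-MS/MS.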

HEK293 = test: Cytotoxicity against HEK293 cells assessed as inhibition of cell growth at 100 uM incubated for 24 to 48 hrs by MTT assay; format: toxicity, cell-based; details: human, hek293, 100 µM, time 24-48 hrs
Outline: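 HEK-293 cells grown in DMEM with 2 mM L-glutamine, 10 % heat-inactivated FBS, 1 % penicillin/streptomycin, 37 °C, 5 % CO2; seeded 10,000 cells/well, treated 24 h after seeding for 24 or 48 h, vehicle DMSO 0.5 % final. MTT 0.5 mg/ml for 2 h, formazan dissolved in ethanol, absorbance 570 nm (ref 650 nm); 8 serial dilutions in triplicate, three independent experiments, mean ± SD.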

[4] = target: Replicase polyprotein 1ab (Severe acute respiratory syndrome coronavirus 2, UniProt P0DTD1); test: (§1) Inhibition of SARS-CoV-2 RdRp using ATP substrate preincubated with compound for 30 mins followed by substrate addition and measured after 30 mins by Alphascreen microplate reader analysis
SARS-CoV-2 = test: Antiviral activity against SARS-CoV-2 human/Czech Republic/951/2020 infected in African green monkey Vero cells pretreated […] followed by viral infection and measured after 48 hrs by viral titer reduction assay; format: functional, organism-based; details: Severe acute respiratory syndrome coronavirus 2, human/Czech Republic/951/2020, Vero
[5] = target: Replicase polyprotein 1ab (Severe acute respiratory syndrome coronavirus 2) (UniProt P0DTD1); test: as §1; details: time 60.0 min

SMILES | Kinetic_solubility [1] [µM] | half-life [2] [h] | half-life [3] [h] | further results
CC(c1ccc(O)c(O)c1)c1cc(=O)c2c(O)cccc2o1 (stereo not drawn) | 165 | > 2 | > 1 | Activity (HEK293): Non-Toxic
CCCCC(c1ccc(O)c(O)c1)c1cc(=O)c2c(O)cccc2o1 (stereo not drawn) | – | – | – | IC50 [4]: > 100 µM
O=c1cc(Cc2ccc(O)c(O)c2)oc2cccc(O)c12 | 63 | > 2 | > 1 | –
O=C(Nc1ccc(O)c(O)c1)c1cc(=O)c2c(O)cccc2o1 | 65 | 1.38 | 1 | –
CCCCOc1c(-c2ccc(O)c(O)c2)oc2cc(O)cc(O)c2c1=O | 156 | > 2 | > 1 | Activity (HEK293): Non-Toxic
O=c1cc(/C=C/c2ccc(O)c(O)c2)oc2cccc(O)c12 | < 1 | – | – | –
O=c1c(OCCO)c(-c2ccc(O)c(O)c2)oc2cc(O)cc(O)c12 | 167 | > 2 | > 1 | Activity (HEK293): Non-Toxic
O=c1cc(CCc2ccc(O)c(O)c2)oc2cccc(O)c12 | 67 | > 2 | > 1 | –
O=c1cc(-c2ccc(O)c(O)c2)oc2cc(O)cc(O)c12 [LUTEOLIN] | – | > 2 | > 1 | –
Cc1c(-c2ccc(O)c(O)c2)oc2cc(O)cc(O)c2c1=O | 32 | – | – | –
O=c1c(O)c(-c2ccc(O)c(O)c2)oc2cc(O)cc(O)c12 [QUERCETIN] | – | 0.117 | > 1 | –
CCCCc1c(-c2ccc(O)c(O)c2)oc2cc(O)cc(O)c2c1=O | < 1 | – | – | IC50 [4]: 6 µM
O=C(N[C@@H](Cc1ccc(O)cc1)C(=O)O)c1cc(-c2ccccc2)c(=O)n2c1sc1ccc(OC3CCCCC3)cc12 | – | – | – | EC50 (SARS-CoV-2): 0.65 µM
O=C(Oc1ccc(O)c(O)c1)c1cc(=O)c2c(O)cccc2o1 | < 1 | – | – | –
O=C(NCCNC(=S)Nc1ccc(O)c(O)c1)c1cc(=O)c2c(O)cccc2o1 | < 1 | – | – | –
O=c1cc(C(CCCC(F)(F)F)c2ccc(O)c(O)c2)oc2cccc(O)c12 (stereo not drawn) | – | – | – | inhibition [5]: inactive
O=c1c(OCCCO)c(-c2ccc(O)c(O)c2)oc2cc(O)cc(O)c12 | – | 1.5 | 1 | Activity (HEK293): Non-Toxic
CCCc1c(-c2ccc(O)c(O)c2)oc2cc(O)cc(O)c2c1=O | 13 | – | – | –
